Test results as given in the EternaBench riboswitch data.

Test system: MS2 coat protein
Experiment: apparent Kd, MS2 coat protein; higher = weaker binding; RNA-MaP array; FMN 200 µM where present
Summary of the method: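 Stalled E. coli RNA polymerase transcribed the designs on Illumina sequencing-chip clusters. SNAP-549-labelled MS2 coat protein was titrated from 0.7 or 1.5 nM, doubling to 3 µM, without and then with constant ligand, in 100 mM Tris-HCl pH 7.5, 80 mM KCl, 4 mM MgCl2, BSA, DTT, yeast tRNA and Tween-20. Per-cluster binding curves were fitted to green signal normalised to red-channel RNA signal and control-cluster median Fmax. The apparent Kd is the median of the filtered fits.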

[1] = designed as: ON switch for flavin mononucleotide, no ligand
[2] = ligand present: flavin mononucleotide, designed as: ON switch for flavin mononucleotide
[3] = designed as: OFF switch for flavin mononucleotide, no ligand
[4] = ligand present: flavin mononucleotide, designed as: OFF switch for flavin mononucleotide

| Sequence | apparent Kd [1] [nM] | apparent Kd [2] [nM] | apparent Kd [3] [nM] | apparent Kd [4] [nM] |
| --- | --- | --- | --- | --- |
| ACAUGAUACAAGAAGGAUGAAUUAGAUUUGAUCAUAGGAUAUUGUUAUAUUGUUUACUCUAAUAACAUGAGGAUCACCCAUGUA | 10.4 | 6.94 | – | – |
| GGUACUCAAAGAGUACCAAUACGAACAUGAGGAUCACCCAUGUAGGAUAUGCUACUCAAAGAGUAGCAGAAGGACAUGUGCUUU | – | – | 38.8 | 252 |
| UGUUGUAUUACAGGAUAUCUAUUAGGUUUAUUUAGAGAAGGGUAUUCACAUGAGGAUCACCCAUGUAUAUACGAGGAAGUUGUG | 56.2 | 63.3 | – | – |
| GGCCCACAUGAGGAUCACCCAUGUGAGGAUAUGUUAGUUUCGGCGAAAGCCGAAAUUAACAGAAGGCACAGGCC | – | – | 11.7 | 13.6 |
| UUUAUGUAAGAGAAGGAGGACUUCAUGAGGAUCACCCAUGUGUUAGUACUUAGGAUAUUUGACAACAUGAGGAUCACCCAUGUC | 59.9 | 58.4 | – | – |
| GCGAGGACGGCAGGAUAUUGACAUGAGGAUCACCCAUGUAUUUGGGAGUGUUCACUGAAUUCUUACGAGAAGGGCCGUCCACGC | – | – | 312 | 261 |
| UGGUGAAGUGUAGGAUAUGGAGGUGGGUUUUGGCCAGAAGGACAUGAGGAUCACCCAUGUGGUAGAGGGUUGGUGGUGGCCCGU | – | – | 16.7 | 15.2 |
| CACCGUAACAGAGGAUAUCAAACAUGAGGAUCACCCAUGUAAUAAAUGAGAAUUUCGAAUGUACCUGAGAAGGCUGAAACCGGC | – | – | 35.6 | 41.1 |
| CGAUUUUAUAGAGGAUAUGUUUAACAUGAGGAUCACCCAUGUGAGGUGGAAAUAUUUAAUUACAUACAGAAGGCUAUACAAUCG | – | – | 234 | 180 |
| GUUGCGUUUGUGAGGAUAUGCUGUUCCUUGGUUCGGCAGAAGGCACAUGAGGAUCACCCAUGUGGUGUCGUUCC | – | – | 15.5 | 28.7 |
| CAAUUUAUAACAGGAUAUGUAUUACAAUAGUUAAUAGAAGGGUUUAAUACAUGAGGAUCACCCAUGUCAUGUGUCAUAAUUACC | – | – | 33.5 | 28.8 |
| AAAGUGUAAGGAUAUGCUGCUCGUCACUUGCGUGAUGAGUAGCAGAAGGUACAUGAGGAUCACCCAUGUAAAAA | – | – | 28.8 | 38.3 |
| AAGGUGCAGGUACAGGAUAUGUUGCUCGUAACAUGAGGAUCACCCAUGUACCUAUGAGAUUAAAUGCAGAAGGGUGCACACCAAA | 792 | 87.5 | – | – |
| GACUGCCGAGGAUAUACAUGAGGAUCACCCAUGUGCUUCAGCAUUUUUUAAUGCAUGGGUAGAAGGCGGUAGUC | – | – | 32.6 | 68.5 |
| GCAUGGAAAGUGAGGAUAUACCACUGGAUACAGUGGUAGAAGGCACAUGAGGAUCACCCAUGUUUCUACCAUGC | – | – | 13.4 | 19.1 |
| AAUCUGUGAGGAUAUGGUGAGUAGUGCCUGAGCGCUGCUCACCAGAAGGCACAUGAGGAUCACCCAUGUAUGAA | – | – | 31.2 | 99.6 |
| GGACAUUUACAGAAGGGCAAGUUAGAUAGUGAAUAUUUAGAUCUGACUUGCAGGAUAUGUUGAACAUGAGGAUCACCCAUGUCC | 13.7 | 10.8 | – | – |
| CUGAAGAUAUCAGGAUAUCUAUUUCCUACAUGAGGAUCACCCAUGUAGGUGAUCAGCCAAGUAAAGGAGAAGGGAUAUCUUUAG | 32.3 | 9.78 | – | – |
| UGGGCCUCGUGAGGAUAUACAUGAGGAUCACCCAUGUAAUAAAGUGAACGGAGGAAACUCCGAAUGUAGAAGGCACGAGGCUCA | – | – | 19.5 | 147 |
| AUAAUUUUAUAUUUAUUUUUAUUCAGAAGGCAUAACAUGAGGAUCACCCAUGUAAAUUAAUGUUAUGAGGAUAUGAUUUGGUUA | – | – | 26.2 | 123 |
| GUGGGUGAUGGAGGAUAUGACGACGGGUUUUACAUGAGGAUCACCCAUGUGGCGUUCCGCAAAAGUCAGAAGGCCAGGUAUACU | 332 | 40.6 | – | – |
| AUACCACGAGGAUAUCGUCUAUAUUACAUGAGGAUCACCCAUGUUAUAUUUGUAAUGUUUCGAGAAGGCGUGUUUU | – | – | 15.3 | 13.3 |
| AGCUGCAAUCAGAAGGAGUAGGGUACAUGAGGAUCACCCAUGUCCGAUGCUAGGAUAUGAAAGCAGACCCGUGGUACCAAUCCC | 33.5 | 7.39 | – | – |
| UAUUAUUGCAAGGAUAUGCUUUUUAUUUCUUUUGCAGAAGGUGCAACAUGAGGAUCACCCAUGUUUCCGGGUAU | – | – | 19.7 | 28.9 |

| Sequence | apparent Kd [1] [nM] | apparent Kd [2] [nM] | apparent Kd [3] [nM] | apparent Kd [4] [nM] |
| --- | --- | --- | --- | --- |
| UGUCGGAGCAGAGGAUAUUACAUGAGGAUCACCCAUGUAUGAACCAAUAGCUGGAAAUAGCAAUGUAAGAAGGCUGCUCCGACA | – | – | 15.8 | 168 |
| AUCGACAACAUCAUGGUGGAUCCUGAGGAUAUGAAUAGCUACAUGAGGAUCACCCAUGUCCCGCGUCAGAAGGCAGGUUUGAUC | 400 | 41.3 | – | – |
| AUUUAAAUGUCAGGAUAUGUUAGUUUAUACAUAGUAGAAGGGAUAAUUAUACUCAUGUACAUGAGGAUCACCCAUGUUAAAUAA | 206 | 107 | – | – |
| AGGAGUACAGGAUAUACAUGAGGAUCACCCAUGUGAGAAUUAAGUGGCGUACCACAAAGUAGAAGGGUACUCCA | – | – | 50.5 | 198 |
| GUCAGCUCGUGAGGAUAUACAACACUGCUUCGGCAGUGUAUUAAGAUCACAUGAGGAUCACCCAUGUAGAAGGAACGAGCUGAU | – | – | 7.52 | 24.2 |
| AGAAUGAUGUCAGGAUAUGACGCUGAGAGCACGUCAGAAGGGACAUGAGGAUCACCCAUGUCGGGCUAAUGAAGCUAUGGCACU | – | – | 8.86 | 11.7 |
| GUAGCAUUAUAAGGAUAUUCAUACCGGAAACGGACAUGAGGAUCACCCAUGUGGCGAAAGCCUUGGGAGAAGGUAUUGUGCUAC | 402 | 24.6 | – | – |
| AAAGACAUGAGGAUCACCCAUGUCGGUAUAACUUAAGCGUCACAGGAUAUGUUACGAAAUUAUGGACAGAAGGGUGAGCUGUGG | 23.8 | 9.02 | – | – |
| GAAUGUCGGGUAGGAUAUGACGUGCCACGGAGGUCAGAAGGGCCACGACAUGAGGAUCACCCAUGUACUGUAUUCCUUUUUCAA | – | – | 22.9 | 60.4 |
| GCUACUUAUUUUAAUUAUGAUUUACUAGAAGGUAGAUACAUGAGGAUCACCCAUGUUUAGAGUUCUAAGGAUAUAGUUUUUAGC | 8.25 | 7.24 | – | – |
| AAAAAACAUGAGGAUCACCCAUGUGAGGAUAUCGUGCAGAAAAAAAAAAAAAACUGCACGAGAAGGCACAUGAA | – | – | 237 | 460 |
| GGGAAGUAAGGAUAUGCUGCUCGUCACUUGCGUGAUGAGUAGCAGAAGGUACAUGAGGAUCACCCAUGUAAAGA | – | – | 29.7 | 26.9 |
| CAUCAGUGAGGAUAUCGGGCCUGUGGCUGCUCAGCCCGGUUCGAGAAGGCACAUGAGGAUCACCCAUGUGACGU | – | – | 20.4 | 46.8 |
| GCACUGACAGGAUAUACAUGAGGAUCACCCAUGUGACCCUUAUAGUACUCGCGUACUGGUAGAAGGGUCUGUGC | – | – | 78.8 | 558 |
| CUUAGACAUGAGGAUCACCCAUGUGAGGAUAUGAUGCAGCAGUGGUCUACGCUGUGCAUCAGAAGGCACAUGUG | – | – | 80.7 | 14.2 |
| GGUGUCGCAUGAGGAUAUGGUCAGCUUUGCUGACCAGAAGGCAUGUCAAUAGACAUGAGGAUCACCCAUGUAGUAAAGACACCA | – | 37.1 | – | – |
| AAAACAUGAGGAUCACCCAUGUUAAGAUCGGUUAAUAGAAGUGAGGAUAUACGAAGUUAAAGCUGGUAGAAGGCACUGGGUACA | 29.2 | 26.5 | – | – |
| CCUAAGGACACAGGAUAUAGCGUGGUGGGUGGGCUCCAACGACGAGCGGCGCUAGAAGGGUGACCACAUGAGGAUCACCCAUGU | 668 | 205 | – | – |
| GUAGCAACAUGAGGAUCACCCAUGUAGGAUAUCGCUAUUGUAAUCAUGAAACAUGAUUACAAUAGCGAGAAGGACAUAUGCUAC | – | – | 6.93 | 10.2 |
| GUAGCUAUCGCAGGAUAUCCUCAGGCGAAAGCCACAUGAGGAUCACCCAUGUAAAUUAAGAAUUUGGAGAAGGGCGAUAGCUAC | 479 | 27.3 | – | – |
| GAGUAGAAGUUAGGAUAUUGGAUAGGGACGGAAUAAGAAGGAGCAAGACAUGAGGAUCACCCAUGUGUAGAAGAAGAGAUCCUC | – | – | 448 | 168 |
| AGUCGGAGCAGAGGAUAUACAUGAGGAUCACCCAUGUAAUAAAGUGAAGACUGGAAACAGUCAAUGUAGAAGGCUGCUCCGACA | – | – | 27.2 | 210 |
| CGAAAUGAUAGAGGAUAUGUUAUACAUGAGGAUCACCCAUGUUUAAUGGGAUUAAUAAAUAUCUUACAGAAGGCUAUUCAAUCG | – | – | 32 | 20.7 |
| GUACUGUAGUGAGGAUAUACGAGAUCGAUAGAUCGGCGAUCCAUAUAUACAUGAGGAUCACCCAUGUAGAAGGCACUUCAGUAC | – | – | 7.02 | 93.4 |
